Holding throughout (format): functional, cell-based
In one assay the test system is FRO. Description: (§1) Cytotoxicity against human FRO cells after 48 hrs by MTT assay. In a few lines: (§2)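 Adherent lines from ATCC, grown in DMEM with 2 mM L-glutamine, 10% heat-inactivated FBS and 1% pen/strep, used for up to 10 passages. 3 × 10^3 cells were seeded per well and left overnight at 37 °C in 5% CO2. Serial dilutions (1-50 µM) were added for 48 h. MTT (5 mg/mL stock) was added for 3 h, then solubilised in 50% DMF/20% SDS at pH 4.5. OD was read at 620 nm, with viability given as % of 0.1% DMSO controls.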
(In general: Tetrazolium dyes change colour on reduction, which living cells bring about.)

The next assay has as its system T98G. Description: Cytotoxicity against human T98G cells after 48 hrs by MTT assay. The method, boiled down: as §2
The next assay concerns SAOS-2. Description: Cytotoxicity against human Saos2 cells after 48 hrs by MTT assay. The method, boiled down: as §2
The next assay concerns M14. Description: Cytotoxicity against human M14 cells after 48 hrs by MTT assay. The method, boiled down:
as §2

Another assay concerns A549. Description: Cytotoxicity against human A549 cells after 48 hrs by MTT assay. In a few lines: as §2
In the next assay the test system is U-937. Description: Cytotoxicity against human U937 cells after 48 hrs by MTT assay. The method, boiled down:
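U937 cells were grown in RPMI with 2 mM L-glutamine, 10% FBS and 1% pen/strep, for no more than 10 passages. 3 × 10^3 cells per well were plated and incubated overnight at 37 °C in 5% CO2, then exposed to serial dilutions (1-50 µM) for 48 h. MTT (5 mg/mL stock) was added for 3 h, followed by lysis in 50% DMF/20% SDS at pH 4.5. OD was read at 620 nm, and viability was expressed against 0.1% DMSO controls.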

A further assay has as its system MCF7. Description: Cytotoxicity against human MCF7 cells after 48 hrs by MTT assay. In a few lines:
as §2

A short description of assay [1]: as §1. In a few lines: as §2

The structures appear in SMILES notation. The source made the active and inactive calls. The rule behind the calls is not given here.

For the compound `C=C1C[C@@H](O[C@@H]2O[C@H](CO[C@@H]3OC[C@](O)(CO)[C@H]3O)[C@@H](O)[C@H](O)[C@H]2O)[C@@H]2C(C)(C)[C@H](O)CC[C@@]2(C)[C@@H]1COc1ccc2ccc(=O)oc2c1`, the outcome with FRO, in the assay with T98G, in the assay with SAOS-2, in the assay with M14, with A549 and with U-937 was inactive. In addition, the result with MCF7 was inactive.
What is called IC50 is the midpoint of a concentration-inhibition curve. Turning to `CC1=CC[C@@H]2C(C)(C)[C@H](O)CC[C@@]2(C)[C@@H]1COc1ccc2ccc(=O)oc2c1` [FESELOL], the 50% inhibitory concentration (IC50) in assay [1] is above 10 µM; with T98G it was above 10 µM; with SAOS-2 (SAOS-2, 48 h) it was above 10 µM; in the assay on M14 (M14, 48 h), above 10 µM; in the assay on A549 (A549, 48 h) it was above 10 µM; in the assay on U-937 (U-937, 48 h) it was 8 µM. Further, in the assay with MCF7 (MCF7, 48 h), the half-maximal inhibitory concentration (IC50) is above 10 µM.
For `C=C1C[C@@H](O[C@@H]2O[C@H](CO)[C@@H](O)[C@H](O)[C@H]2O)[C@@H]2C(C)(C)[C@@H](O)CC[C@@]2(C)[C@@H]1COc1ccc2ccc(=O)oc2c1`, the result in the assay on FRO, with T98G, with SAOS-2, with M14, with A549 and in the assay on U-937 was inactive. Also, the outcome in the assay with MCF7 was inactive.
Take `CC1(C)[C@H](O)CC[C@]2(C)[C@@H]1C=C[C@](C)(O)[C@H]2COc1ccc2ccc(=O)oc2c1`: the outcome with FRO, in the assay with T98G, with SAOS-2, in the assay with M14, in the assay with A549 and with U-937 was inactive. The result in the assay on MCF7 was inactive.
As for `C=C1C[C@@H](O[C@@H]2O[C@H](CO)[C@@H](O)[C@H](O)[C@H]2O)[C@@H]2C(C)(C)[C@H](O)CC[C@@]2(C)[C@@H]1COc1ccc2ccc(=O)oc2c1`, the result in the assay with FRO, with T98G, with SAOS-2, in the assay on M14, in the assay on A549 and in the assay on U-937 was inactive. Moreover, in the assay on MCF7, the outcome was inactive.
